Assay results reported in ChEMBL document CHEMBL1156706, “Structure-activity relationships of novel heteroaryl-acrylonitriles as cytotoxic and antibacterial agents” (Eur J Med Chem, 2008).
Values after ≈ are worked out from the molar mass of the structure shown.

Legend:
RT-4 = test: Cytotoxicity against human RT4 cells after 96 hrs by microtiter assay; type: functional, cell-based; settings: RT-4, 96 h
Outline: (§1)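 DSMZ cell lines in RPMI 1640 with 10% FCS. DMF stocks diluted 1000-fold into medium. Continuous exposure 96 h at 37 °C, 5% CO2. Adherent cells stained with crystal violet. IC50 (50% growth inhibition vs untreated control) obtained by least-squares fitting of dose–response curves, averaging 2–5 independent determinations.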

[1] = Aqueous solubility in phosphate buffered saline at pH 7.4 after 24 hrs; type: physicochemical
Outline: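 Solid added in excess to Dulbecco's PBS, pH 7.4, and stirred in the dark 24 h at room temperature. Suspension filtered through a 0.22 filter. Filtrate absorbance read at each compound's λmax, and dissolved concentration calculated from the extinction coefficient at that wavelength.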

5637 = test: Cytotoxicity against human 5637 cells after 96 hrs by microtiter assay; type: functional, cell-based; settings: Homo sapiens, 5637, 96 h; outline: as §1
[2] = Cytotoxicity against human LCLC-103H cells after 96 hrs by microtiter assay; type: functional, cell-based; outline: as §1
YAPC = test: Cytotoxicity against human YAPC cells after 96 hrs by microtiter assay; type: functional, cell-based; outline: as §1
KYSE-510 = test: Cytotoxicity against human KYSE510 cells after 96 hrs by microtiter assay; type: functional, cell-based; settings: KYSE-510, 96 h; outline: as §1
DAN-G = test: Cytotoxicity against human DAN-G cells after 96 hrs by microtiter assay; type: functional, cell-based; outline: as §1
RT-112 = test: Cytotoxicity against human RT112 cells after 96 hrs by microtiter assay; type: functional, cell-based; settings: RT-112, 96 h; outline: as §1
[3] = Cytotoxicity against human KYSE520 cells after 96 hrs by microtiter assay; type: functional, cell-based; settings: KYSE-520, 96 h; outline: as §1
A-427 = test: Cytotoxicity against human A427 cells after 96 hrs by microtiter assay; type: functional, cell-based; settings: A-427, 96 h; outline: as §1
MCF7 = test: Cytotoxicity against human MCF7 cells after 96 hrs by microtiter assay; type: functional, cell-based; settings: MCF7, 96 h; outline: as §1
SISO = test: Cytotoxicity against human SISO cells after 96 hrs by microtiter assay; type: functional, cell-based; outline: as §1
[4] = Cytotoxicity against human KYSE70 cells after 96 hrs by microtiter assay; type: functional, cell-based; settings: KYSE-70, 96 h; outline: as §1
Enterococcus hirae = test: Antibacterial activity against Enterococcus hirae NCTC 10541 after 24 hrs; type: functional, organism-based; settings: NCTC 10541, 24 h
Outline: (§2)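 Overnight culture diluted in Mueller–Hinton broth to 10^5 CFU/ml. Compounds dissolved in DMSO and diluted twofold in broth over 0.24–62.5 […]. Tubes inoculated and incubated 24 h at 37 °C. MIC taken as the lowest concentration with no visible growth. Clear tubes were subcultured onto Mueller–Hinton agar, and MBC was taken as the minimal concentration killing the organisms after 24 h.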

Staphylococcus aureus = test: Antibacterial activity against Staphylococcus aureus NCTC 4163 after 24 hrs; type: functional, organism-based; settings: NCTC 4163, 24 h; outline: as §2
[5] = system: Staphylococcus epidermidis; test: Antibacterial activity against Staphylococcus epidermis NCTC 14990 after 24 hrs; type: functional, organism-based; settings: NCTC 14990, 24 h; outline: as §2

Row | solubility at 24 h [1] [µM] | MIC (Enterococcus hirae) [µM] | MIC (Staphylococcus aureus) [µM] | MIC [5] [µM] | SMILES | IC50 (RT-4) [µM] | IC50 5637 [µM] | IC50 [2] [µM] | IC50 (YAPC) [µM] | IC50 (KYSE-510) [µM] | IC50 (DAN-G) [µM] | IC50 (RT-112) [µM] | IC50 [3] [µM] | IC50 (A-427) [µM] | IC50 (MCF7) [µM] | IC50 (SISO) [µM] | IC50 [4] [µM]
1 | 23 (≈ 5.69 µg/mL) |  |  |  | N#C/C(=C\c1ccccn1)c1nc2ccccc2o1 | > 20 | > 20 | > 20 |  |  |  |  |  |  |  |  | 
2 |  |  |  |  | N#C/C(=C\c1ccc([N+](=O)[O-])cc1)n1cnc2ccccc21 | 2.56 | 2.2 | 1.71 | 2.43 | 2.41 | 1.53 | 2.2 | 1.92 | 1.7 | 2.47 | 4.34 | 2.63
3 | 2 (≈ 0.527 µg/mL) |  |  |  | N#C/C(=C\c1ccccn1)c1nc2ccccc2s1 | 9.69 | 6.65 | 7.8 | 8.27 | 13 | 6.47 | 8.19 | 9.18 | 6.05 | 4.34 | 5.69 | 7.28
4 | 0.5 (≈ 0.149 µg/mL) | 210 (≈ 62.4 µg/mL) | 6.4 (≈ 1.9 µg/mL) | 3.2 (≈ 0.951 µg/mL) | N#C/C(=C\c1ccc([N+](=O)[O-])s1)c1nc2cccnc2[nH]1 | 0.33 | 0.17 | 0.11 | 0.3 | 0.74 | 0.62 | 0.62 | 0.32 | 0.11 | 0.2 | 0.53 | 0.38
5 |  |  |  |  | O=C1CN(/N=C/c2ccc([N+](=O)[O-])o2)C(=O)N1 [NITROFURANTOIN] | 7 | 21.3 | 2.34 |  | 29 | 6.74 |  |  | 1.86 | 4.44 | 7.27 | 22.8
6 |  |  |  |  | S=P(N1CC1)(N1CC1)N1CC1 [THIOTEPA] | 18.3 | 2 | 6.97 | 2.66 | 4.31 | 1.66 | 3.4 | 6.44 | 1.58 | 3.23 | 1.4 | 5.4
7 | < 0.1 | > 210 | 210 (≈ 62.4 µg/mL) | 210 (≈ 62.4 µg/mL) | N#C/C(=C\c1ccc([N+](=O)[O-])s1)c1nc2ccccc2o1 | 6.57 | 3.91 | 12.1 | 1.7 | 22.6 | 12.6 | 3.88 | 2.76 | 2.33 | 5.69 | 14.1 | 5.3
8 |  |  |  |  | O=C(Cn1cnc2ccccc21)NC(O)c1ccc([N+](=O)[O-])o1 (stereo not drawn) | 31.2 | 5.91 | 1.78 | 5.66 | 9.49 | 4.18 | 3.9 | 5.14 | 5.9 | 5.37 | 3.22 | 5.57
9 |  |  |  |  | Cc1cc2nc(/C(C#N)=C/c3ccc([N+](=O)[O-])s3)[nH]c2cc1C | 0.14 | 0.05 | 0.03 | 0.04 | 0.12 | 0.2 | 0.12 | 0.06 | 0.02 | 0.13 | 0.1 | 0.05
10 | 28 (≈ 6.92 µg/mL) |  |  |  | N#C/C(=C\c1ccccn1)c1nc2cccnc2[nH]1 | 10 | 3.9 | 7.37 | 8.89 | 13.9 | 7.97 | 8.18 | 7.98 | 5.15 | 8.28 | 5.53 | 8.14
11 |  |  |  |  | COc1ccc(/C=C(\C#N)c2nc3ccccc3[nH]2)s1 | 21.2 | 31.9 | 5.24 | > 40 | 12 | 13.8 | 14.7 | 20.5 | 7.19 | 13.2 | 36.8 | 12.2
12 | 1.4 (≈ 0.394 µg/mL) |  |  |  | N#C/C(=C\c1ccc([N+](=O)[O-])o1)c1nc2cccnc2[nH]1 | 1.76 | 1.08 | 0.41 | 1.02 | 5.46 | 1.81 | 1.11 | 1.58 | 0.75 | 1.39 | 0.72 | 1.33
13 |  |  |  |  | N#C/C(=C\c1cccc([N+](=O)[O-])c1)n1cnc2ccccc21 | 4.02 | 4.01 | 3.48 | 3.39 | 3.09 | 2.26 | 4.16 | 2.3 | 2.86 | 2.61 | 6.57 | 4.06
14 |  | > 215 | > 215 | 215 (≈ 52.9 µg/mL) | N#C/C(=C\c1ccccn1)c1nc2ccccc2[nH]1 | 2.68 | 2.28 | 7.42 | 6.58 | 3.67 | 3.67 | 4.73 | 10.5 | 2.84 | 8.14 | 1.91 | 6.82
15 |  |  |  |  | N[C@@H](Cc1ccc(N(CCCl)CCCl)cc1)C(=O)O [MELPHALAN] | 14.2 | 0.31 | 4 | 5.95 | 8.18 | 2.65 | 4.69 | 10.5 | 5.13 | 3.71 | 1 | 16.2
16 |  |  |  |  | N#C/C(=C\c1cccnc1)c1nc2ccccc2[nH]1 | 3.47 | 1.79 | 1.97 | 4.92 | 3.92 | 3.27 | 3.5 | 5.13 | 3.29 | 3.15 | 3.02 | 4.25
17 |  |  |  |  | N#C/C(=C\c1ccsc1)c1nc2ccccc2[nH]1 | 7.82 | 14.1 | 3.75 | 28.9 | 23 | 15.7 | 13.3 | 14.6 | 6.39 | 14.4 | 23.8 | 16
18 |  |  |  |  | O=C(Cn1cnc2ccccc21)NC(O)c1ccc([N+](=O)[O-])s1 (stereo not drawn) | 2.96 | 33.7 | 7.46 | 22.4 | 140 | 9.6 | 13.7 | 24.2 | 228 | 13.1 | 11.7 | 57.4
19 |  |  |  |  | N#C/C(=C\c1ccncc1)c1nc2ccccc2[nH]1 | 40.1 | 31.2 | 19.7 | > 40 | > 40 | > 40 | 30.7 | > 40 | 26.2 | > 40 | > 40 | 37.1
20 |  |  |  |  | N#C/C(=C\c1csc(Br)c1)c1nc2ccccc2[nH]1 | > 40 | > 40 | 22.8 | > 40 | > 40 | > 40 | > 40 | > 40 | > 40 | > 40 | > 40 | > 40
